Laboratory results from PMC4822498 (Journal of pharmaceutical sciences, 2015).
pEC50: −log10 of the molar value. In brackets after ≈: the same amount, converted by molar mass. Each block holds one compound with its values, some of them ahead of it.

Key:
[1] = In vitro release study from IVR segments with release modelling; type: physicochemical
HIV-1IIIB = test: Cytopathic effects; type: cell-based
HIV-1ZA/97/009 = test: Anti-HIV assay in fresh human PBMCs; type: cell-based
HIV-1RF = test: Inhibition of cell to cell virus transmission assay; type: cell-based
[2] = Determination of aqueous solubility; type: physicochemical; details: DDI water, 37°C
Summary of the method: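 Saturated solution of test compound in 18 MΩ DDI water, shaken at 250 rpm at 37°C. Aliquots at time zero, 24 h and 48 h were filtered through 0.2 µm nylon and stored at −80°C before analysis.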

[3] = Chemical stability of the analogues in aqueous solution at pH 4.0 and 5.0; type: physicochemical
Summary of the method: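 Test compound prepared as 50 µM stock solutions in 10 mM acetate buffer (pH 4.0 and 5.0) and held at 40°C/75% RH. Aliquots were taken at 0, 1, 2 and 4 weeks; time-zero samples (n=3) were stored at −80°C. Drug content was measured by HPLC with norethindrone internal standard (LOQ 18.0 pmol). k = −2.303 × slope of a linear regression of log concentration vs time (first order).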

diffusivity ([1]; IQP-0528 single agent IVR): 3.9 ± 0.4 × 10^−10 cm^2/s | release of IQP-0528 relative to SAMT-10 by mass ([1]; combination IVR): ~3.5 times | diffusivity ([1]; combination IVR, in presence of 8% SAMT-10): 2.8 ± 0.8 × 10^−10 cm^2/s | decrease of diffusivity in the presence of 8% SAMT-10 ([1]; combination vs single agent IVR): 27% | cumulative release ([1]; from combination IVR, 30 days, scaled to full IVR): 86 ± 13 mg/IVR | pEC50 (HIV-1IIIB; Human immunodeficiency virus 1, CEM-SS): 8.70 | pEC50 (HIV-1ZA/97/009; Human immunodeficiency virus 1, PBMC, in Homo sapiens): 8.22 | pEC50 (HIV-1RF; Human immunodeficiency virus 1): 8.22
Structure (SMILES): Cc1cc(C)cc(C(=O)c2c(C(C)C)c(=O)[nH]c(=O)n2CC2CC2)c1 [IQP-0528, 1-cyclopropylmethyl-6-(3,5-dimethyl-benzoyl)-5-isopropyl-1H-pyrimidine-2,4-dione]
EC95 (HIV-1IIIB; CEM-SS/HIV-1IIIB): 8 nM | EC95 (HIV-1ZA/97/009; PBMCs/HIV-1ZA/97/009): 0.019 µM | EC95 (HIV-1RF; HIV-1RF Cell to Cell Transmission): 0.085 µM

Structure (SMILES): NC(=O)CCNC(=O)c1ccccc1SC(=O)c1ccccc1 [SAMT-08]
water solubility [2]: 2377.6 ± 27.8 µM (≈ 781 µg/mL) | concentration remaining in aqueous solution ([3]; pH 4.0, 40°C/75% RH, 0 weeks): 46.5 ± 0.1 pmol/µL | concentration remaining in aqueous solution ([3]; pH 4.0, 40°C/75% RH, 1 week): 40.9 ± 0.1 pmol/µL | concentration remaining in aqueous solution ([3]; pH 4.0, 40°C/75% RH, 2 weeks): 35.1 ± 0.5 pmol/µL | concentration remaining in aqueous solution ([3]; pH 4.0, 40°C/75% RH, 4 weeks, ND = Not Detected): 26.8 ± 0.2 pmol/µL | Degradation rate constant (k) ([3]; pH 4.0, first order): 2.3 10^−7 sec^−1 | concentration remaining in aqueous solution ([3]; pH 5.0, 40°C/75% RH, 0 weeks): 68.6 ± 0.2 pmol/µL | concentration remaining in aqueous solution ([3]; pH 5.0, 40°C/75% RH, 1 week): 57.3 ± 0.6 pmol/µL | concentration remaining in aqueous solution ([3]; pH 5.0, 40°C/75% RH, 2 weeks): 49.0 ± 1.8 pmol/µL | concentration remaining in aqueous solution ([3]; pH 5.0, 40°C/75% RH, 4 weeks, ND = Not Detected): 36 ± 1.43 pmol/µL | Degradation rate constant (k) ([3]; pH 5.0, first order): 2.3 10^−7 sec^−1
